Assay results: ChEMBL document CHEMBL4339200, “Structure-based Discovery of Phenyl (3-Phenylpyrrolidin-3-yl)sulfones as Selective, Orally Active RORγt Inverse Agonists” (ACS Med Chem Lett, 2019)
pEC50: −log10 of the molar value.

Assays:
[1] = target: T1, Nuclear receptor subfamily 1 group I member 2 (Homo sapiens, UniProt O75469); test: Transactivation of PXR in human HepG2 cells; format: ADME, cell-based
T1 sequence (O75469 whole entry): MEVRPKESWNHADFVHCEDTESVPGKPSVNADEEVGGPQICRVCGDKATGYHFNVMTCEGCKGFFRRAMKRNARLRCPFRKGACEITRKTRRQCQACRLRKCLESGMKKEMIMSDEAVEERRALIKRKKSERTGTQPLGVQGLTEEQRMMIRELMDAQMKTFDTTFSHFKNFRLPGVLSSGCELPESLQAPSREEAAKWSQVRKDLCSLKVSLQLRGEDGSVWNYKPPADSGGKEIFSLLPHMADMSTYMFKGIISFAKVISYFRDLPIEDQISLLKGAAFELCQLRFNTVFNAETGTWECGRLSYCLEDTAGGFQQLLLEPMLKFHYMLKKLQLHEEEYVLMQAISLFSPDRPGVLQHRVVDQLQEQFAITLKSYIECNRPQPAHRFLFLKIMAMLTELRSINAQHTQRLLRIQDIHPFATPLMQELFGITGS

PXR (NR1I2) = target: T2, PXR (NR1I2) (Homo sapiens, UniProt O75469); test: Transactivation of PXR in human HepG2 cells relative to rifampicin; format: ADME, cell-based; details: read-out: %max
T2 sequence (O75469 whole entry): T1 sequence (O75469 whole entry)

[2] = target: T3, Oxysterols receptor LXR-beta (Homo sapiens, UniProt P55055); test: Agonist activity at LXRbeta (unknown origin) expressed in African green monkey CV1 cells; format: cell-based
T3 sequence (P55055 whole entry): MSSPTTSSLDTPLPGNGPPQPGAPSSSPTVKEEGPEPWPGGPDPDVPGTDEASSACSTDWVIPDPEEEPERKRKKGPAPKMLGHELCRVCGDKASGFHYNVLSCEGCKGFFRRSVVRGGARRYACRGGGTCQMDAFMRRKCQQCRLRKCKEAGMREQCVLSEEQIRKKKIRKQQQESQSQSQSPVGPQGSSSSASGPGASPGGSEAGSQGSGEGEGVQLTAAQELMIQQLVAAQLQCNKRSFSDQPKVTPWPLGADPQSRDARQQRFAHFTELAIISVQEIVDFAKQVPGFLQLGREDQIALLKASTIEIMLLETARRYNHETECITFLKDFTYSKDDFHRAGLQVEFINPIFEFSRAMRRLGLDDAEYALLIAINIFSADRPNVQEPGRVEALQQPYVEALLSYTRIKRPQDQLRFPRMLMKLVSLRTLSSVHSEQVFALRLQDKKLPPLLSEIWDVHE

[3] = target: T4, Oxysterols receptor LXR-alpha (Homo sapiens, UniProt Q13133); test: Agonist activity at LXRalpha (unknown origin) expressed in African green monkey CV1 cells; format: cell-based
T4 sequence (Q13133 whole entry): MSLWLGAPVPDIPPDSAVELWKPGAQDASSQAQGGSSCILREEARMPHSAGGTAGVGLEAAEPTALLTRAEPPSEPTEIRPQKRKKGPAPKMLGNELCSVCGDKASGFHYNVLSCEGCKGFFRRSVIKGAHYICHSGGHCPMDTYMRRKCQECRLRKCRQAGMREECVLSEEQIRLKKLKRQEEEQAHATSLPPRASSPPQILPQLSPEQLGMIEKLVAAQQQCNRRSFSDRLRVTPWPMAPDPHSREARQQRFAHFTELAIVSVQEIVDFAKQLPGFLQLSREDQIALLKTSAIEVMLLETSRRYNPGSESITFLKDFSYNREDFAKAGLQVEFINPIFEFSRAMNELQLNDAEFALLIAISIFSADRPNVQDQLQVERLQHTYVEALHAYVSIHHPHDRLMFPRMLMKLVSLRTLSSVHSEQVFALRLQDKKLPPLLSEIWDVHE

[4] = Stability in mouse liver microsomes assessed as parent compound remaining after 10 mins; format: ADME, Microsome; details: read-out: Stability
Outline: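 Rough stability screen: compound incubated with mouse liver microsomes for 10 min, reported as percentage of parent remaining.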

[5] = Protein binding in human plasma assessed as unbound fraction; format: ADME, cell-free
[6] = Protein binding in mouse plasma assessed as unbound fraction; format: ADME, cell-free
[7] = Permeability in human Caco2 cells; format: ADME, cell-based; details: Caco-2, read-out: permeability
Outline: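 Caco-2 monolayer permeability, reported as permeation coefficient in nm/s; an efflux ratio was also determined.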

[8] = target: T5, Oxysterols receptor LXR-alpha (Homo sapiens) (UniProt Q13133); test: Agonist activity at LXRalpha (unknown origin) expressed in African green monkey CV1 cells relative to T0901317; format: cell-based
T5 sequence (whole entry): T4 sequence (Q13133 whole entry)

[9] = target: T6, Oxysterols receptor LXR-beta (Homo sapiens) (UniProt P55055); test: Agonist activity at LXRbeta (unknown origin) expressed in African green monkey CV1 cells relative to T0901317; format: cell-based
T6 sequence (whole entry): T3 sequence (P55055 whole entry)

Structure (SMILES)	pEC50 [1]	Emax (PXR (NR1I2)) [%]	pEC50 [2]	pEC50 [3]	remaining at 10 min [4] [%]	fraction unbound [5]	fraction unbound [6]	Papp [7] [×10⁻⁶ cm/s]	%max [8] [%]	%max [9] [%]
O=S(=O)(c1ccc(F)cc1)C1(c2ccc(C(F)(C(F)(F)F)C(F)(F)F)cc2)CCCC1	6.00	130								
CC(O)(c1ccc(C2(S(=O)(=O)c3ccc(F)cc3)CCCC2)cc1)C(F)(F)F (racemic)	6.62	110								
CC(=O)N1CCC(C(=O)N2CC[C@](c3ccc(C(O)(C(F)(F)F)C(F)(F)F)cc3)(S(=O)(=O)c3ccc(F)cc3)C2)CC1			< 5.12	< 5.12						
CCNC(=O)N1CCC(c2ccc(C(O)(C(F)(F)F)C(F)(F)F)cc2)(S(=O)(=O)c2ccc(F)cc2)C1 (racemic)			< 5.12	< 5.12						
CC(c1ccc(C2(S(=O)(=O)c3ccc(F)cc3)CCCC2)cc1)(C(F)(F)F)C(F)(F)F	6.12	140								
O=C(O)[C@H]1CC[C@H](C(=O)N2CC[C@](c3ccc(C(F)(C(F)(F)F)C(F)(F)F)cc3)(S(=O)(=O)c3ccc(F)c(C4CC4)c3)C2)CC1	< 4.30	9	< 5.12	< 5.12	74					
O=C(O)[C@H]1CC[C@H](C(=O)N2CC[C@](c3ccc(C(F)(C(F)(F)F)C(F)(F)F)cc3)(S(=O)(=O)c3ccccc3)C2)CC1	< 4.30	10	< 5.12	< 5.12	96					
O=C(O)[C@H]1CC[C@@H](C(=O)N2CC[C@](c3ccc(C(F)(C(F)(F)F)C(F)(F)F)cc3)(S(=O)(=O)c3ccc(F)cc3)C2)CC1			< 5.12	< 5.12						
Cc1cc(S(=O)(=O)[C@@]2(c3ccc(C(F)(C(F)(F)F)C(F)(F)F)cc3)CCN(C(=O)[C@H]3CC[C@H](C(=O)O)CC3)C2)ccc1F	< 4.64	40	< 5.12	< 5.12	84	0.017	0.029			
O=S(=O)(c1ccc(F)cc1)[C@]1(c2ccc(C(O)(C(F)(F)F)C(F)(F)F)cc2)CCNC1	6.28	110	< 5.12	< 5.12						
COc1ccc(S(=O)(=O)[C@@]2(c3ccc(C(F)(C(F)(F)F)C(F)(F)F)cc3)CCN(C(=O)[C@H]3CC[C@H](C(=O)O)CC3)C2)cc1	< 4.30	12	< 5.12	< 5.12	98					
CS(=O)(=O)N1CCC(C(=O)N2CC[C@](c3ccc(C(F)(C(F)(F)F)C(F)(F)F)cc3)(S(=O)(=O)c3ccc(F)cc3)C2)CC1	< 4.30	2	< 5.12	< 5.12	69					
CC(=O)N1CCC(C(=O)N2CC[C@](c3ccc(C(F)(C(F)(F)F)C(F)(F)F)cc3)(S(=O)(=O)c3ccc(F)cc3)C2)CC1		7	< 5.12	< 5.12						
O=S(=O)(c1ccc(F)cc1)C1(c2ccc(C(Cl)(C(F)(F)F)C(F)(F)F)cc2)CCCC1	6.64	110								
CCc1ccc(S(=O)(=O)[C@@]2(c3ccc(C(F)(C(F)(F)F)C(F)(F)F)cc3)CCN(C(=O)[C@H]3CC[C@H](C(=O)O)CC3)C2)cc1	< 4.30	3	< 5.12	< 5.12	100					
O=C(O)[C@H]1CC[C@H](C(=O)N2CC[C@](c3ccc(C(F)(C(F)(F)F)C(F)(F)F)cc3)(S(=O)(=O)c3ccc(Cl)cc3)C2)CC1	5.19	22	< 5.12	< 5.12	100					

Structure (SMILES)	pEC50 [1]	Emax (PXR (NR1I2)) [%]	pEC50 [2]	pEC50 [3]	remaining at 10 min [4] [%]	fraction unbound [5]	fraction unbound [6]	Papp [7] [×10⁻⁶ cm/s]	%max [8] [%]	%max [9] [%]
CC(=O)N1CCC(c2ccc(C(O)(C(F)(F)F)C(F)(F)F)cc2)(S(=O)(=O)c2ccc(F)cc2)C1 (racemic)	6.32	100	< 5.12	< 5.12						
O=C(O)C1CCN(C(=O)N2CC[C@](c3ccc(C(F)(C(F)(F)F)C(F)(F)F)cc3)(S(=O)(=O)c3ccc(F)cc3)C2)CC1	< 4.34	23	< 5.12	< 5.12	88					
CC(=O)N1CCN(C(=O)N2CC[C@](c3ccc(C(F)(C(F)(F)F)C(F)(F)F)cc3)(S(=O)(=O)c3ccc(F)cc3)C2)CC1		10	< 5.12	< 5.12	68					
O=C(O)[C@H]1CC[C@H](C(=O)N2CC[C@](c3ccc(C(O)(C(F)(F)F)C(F)(F)F)cc3)(S(=O)(=O)c3ccc(F)cc3)C2)CC1	< 4.30	11	< 5.12	< 5.43				< 1.5		
O=S(=O)(c1ccc(F)cc1)[C@@]1(c2ccc(C(O)(C(F)(F)F)C(F)(F)F)cc2)CCNC1	6.36	110	< 5.12	5.53					58	
O=S(=O)(c1ccc(F)cc1)C1(c2ccc(C(O)(C(F)(F)F)C(F)(F)F)cc2)CCCC1	8.00	110								
CCc1cc(S(=O)(=O)[C@@]2(c3ccc(C(F)(C(F)(F)F)C(F)(F)F)cc3)CCN(C(=O)[C@H]3CC[C@H](C(=O)O)CC3)C2)ccc1F	< 4.30	9	< 5.12	< 5.12	73					
Cc1ccc(S(=O)(=O)[C@@]2(c3ccc(C(F)(C(F)(F)F)C(F)(F)F)cc3)CCN(C(=O)[C@H]3CC[C@H](C(=O)O)CC3)C2)cc1	4.90	29	< 5.12	< 5.12	85	0.013	0.026			
CC(=O)N1CCN(C(=O)N2CC[C@@](c3ccc(C(O)(C(F)(F)F)C(F)(F)F)cc3)(S(=O)(=O)c3ccc(F)cc3)C2)CC1			< 5.12	< 5.12						
CC(=O)N1CCN(C(=O)N2CC[C@](c3ccc(C(O)(C(F)(F)F)C(F)(F)F)cc3)(S(=O)(=O)c3ccc(F)cc3)C2)CC1			< 5.12	< 5.12						
CCC(O)(c1ccc(C2(S(=O)(=O)c3ccc(F)cc3)CCCC2)cc1)C(F)(F)F (racemic)	7.32	110								
O=C(C1CCCC1)N1CCC(c2ccc(C(O)(C(F)(F)F)C(F)(F)F)cc2)(S(=O)(=O)c2ccc(F)cc2)C1 (racemic)	6.10	99	< 5.12	< 5.12						
COC(=O)N1CCC(c2ccc(C(O)(C(F)(F)F)C(F)(F)F)cc2)(S(=O)(=O)c2ccc(F)cc2)C1 (racemic)			5.72	6.39					62	39
NC(c1ccc(C2(S(=O)(=O)c3ccc(F)cc3)CCCC2)cc1)(C(F)(F)F)C(F)(F)F	6.56	120								
CS(=O)(=O)N1CCC(C(=O)N2CC[C@](c3ccc(C(O)(C(F)(F)F)C(F)(F)F)cc3)(S(=O)(=O)c3ccc(F)cc3)C2)CC1	< 5.61	89	< 5.12	< 5.12						
